What was measured:
[1] = system: DU-145; experiment: Cytotoxicity against human DU145 cells assessed as growth inhibition after 72 hrs by MTT assay; assay type: functional, cell-based; conditions: DU-145, 72 h
Method in brief: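 Seeded at 3000 cells/well and incubated with diluted compounds, with bexarotene and SAHA as positive controls, for 72 h. Final DMSO 0.1%. Remaining cells quantified with MTT dye per manufacturer instructions.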

[2] = system: A549; experiment: Cytotoxicity against human A549 cells assessed as growth inhibition after 72 hrs by MTT assay; assay type: functional, cell-based; conditions: A549, 72 h
[3] = system: KB; experiment: Cytotoxicity against bexarotene-resistant human KB cells assessed as growth inhibition after 48 hrs by MTT assay; assay type: functional, cell-based
Method in brief: (§1)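 Cells seeded at 3000 per well and exposed to diluted compounds, with bexarotene and SAHA as positive controls, for 48 h (drug-resistant cells) or 72 h (parental cells). Final DMSO 0.1%. Cell number determined by MTT dye per manufacturer instructions.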

[4] = system: HGC-27; experiment: Cytotoxicity against human HGC27 cells assessed as growth inhibition after 72 hrs by MTT assay; assay type: functional, cell-based; conditions: HGC-27, 72 h
[5] = biological target: Histone deacetylase; experiment: Inhibition of HDAC isolated from human HeLa cell nuclear extract after 30 mins by fluorescence assay; assay type: protein assay
[6] = biological target: T1, Histone deacetylase (Homo sapiens) (UniProt Q13547+O15379+Q9UBN7+Q92769+Q9UQL6+Q8WUI4+Q9BY41+Q96DB2+P56524+Q9UKV0+Q969S8); experiment: Inhibition of HDAC in human HL60 cells using Boc-Lys(Ac)-pNA as substrate incubated for 24 hrs prior to substrate addition measured after 90 mins by fluorescence assay; assay type: cell-based; conditions: HL-60
Method in brief: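 HL60 cells exposed to a range of compound concentrations or SAHA for 24 h, then lysed and protein measured by BCA. Lysates incubated with Boc-Lys(Ac)-pNA (10 mM) in HDAC assay buffer for 90 min at 37 °C. Lysine Developer added and incubated 30 min at 37 °C before plate-reader readout. Mean ± SD of three determinations.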

[7] = biological target: T1, Histone deacetylase (Homo sapiens); experiment: Inhibition of HDAC in human HL60 cells assessed as increase in p21 WAF1/CIP1 level after 48 hrs by Western blot analysis; assay type: cell-based; conditions: HL-60
Method in brief: (§2)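 About 1 × 10⁷ HL60 cells exposed to compound or SAHA for 48 h. Nuclear protein extracted, equal protein amounts resolved on 10–15% SDS–PAGE and blotted to PVDF. Probed for acetylated H3 and p21WAF1/CIP1, with histone H3 and β-actin as loading controls. ECL detection on X-ray film, densitometry relative to control.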

[8] = biological target: T1, Histone deacetylase (Homo sapiens); experiment: Inhibition of HDAC in human HL60 cells assessed as increase in acetylated H3 level after 48 hrs by Western blot analysis; assay type: cell-based; conditions: HL-60; method in brief: as §2
[9] = system: KB; experiment: Cytotoxicity against human KB cells assessed as growth inhibition after 72 hrs by MTT assay; assay type: functional, cell-based; method in brief: as §1
[10] = Cytotoxicity against human GBC-SD cells assessed as growth inhibition after 72 hrs by MTT assay; assay type: functional, cell-based
[11] = system: A549/SAHA; experiment: cells; conditions: Homo sapiens, 48 h
[12] = Cytotoxicity against human Hep3B cells assessed as growth inhibition after 72 hrs by MTT assay; assay type: functional, cell-based, Hep 3B2
[13] = biological target: T2, Retinoic acid receptor RXR-alpha (Homo sapiens, UniProt P19793); experiment: Transactivation of human RXRalpha transfected in human 293 cells after 48 hrs by dual-luciferase reporter gene assay; assay type: cell-based, HEK293
T2 sequence (P19793 whole entry): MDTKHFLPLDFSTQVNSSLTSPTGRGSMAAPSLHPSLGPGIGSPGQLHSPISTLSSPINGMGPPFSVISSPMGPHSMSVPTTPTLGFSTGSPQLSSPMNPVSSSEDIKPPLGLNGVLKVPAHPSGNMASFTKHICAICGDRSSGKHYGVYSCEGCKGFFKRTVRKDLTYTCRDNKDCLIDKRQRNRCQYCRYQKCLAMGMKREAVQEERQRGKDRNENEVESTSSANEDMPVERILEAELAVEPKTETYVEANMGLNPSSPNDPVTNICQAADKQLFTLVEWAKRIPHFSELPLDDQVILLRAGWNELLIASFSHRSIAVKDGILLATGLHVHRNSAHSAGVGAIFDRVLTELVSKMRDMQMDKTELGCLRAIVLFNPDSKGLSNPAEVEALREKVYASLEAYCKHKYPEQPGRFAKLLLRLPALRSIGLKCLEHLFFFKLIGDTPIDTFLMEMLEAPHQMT

Row | IC50 [5] [µM] | inhibition [6] | inhibition [7] | inhibition [8] | IC50 [11] [µM] | EC50 [13] [µM] | SMILES | IC50 [1] [µM] | IC50 [2] [µM] | IC50 [3] [µM] | IC50 [4] [µM] | IC50 [9] [µM] | IC50 [10] [µM] | IC50 [12] [µM]
1 | – | – | – | – | – | – | O=C(CCCCCCC(=O)Nc1ccccc1)NO [VORINOSTAT] | 27.2 | – | – | – | – | – | –
2 | 6.7 | Dose-dependent effect | Dose-dependent effect | Dose-dependent effect | 3.8 | 0.0195 | C=C(c1ccc(C(=O)NO)cc1)c1cc2c(cc1C)C(C)(C)CCC2(C)C | 14.1 | 9.4 | 16.8 | 8.6 | 6.1 | 24.1 | 17.4
3 | – | – | – | – | – | – | C=C(c1ccc(C(=O)O)cc1)c1cc2c(cc1C)C(C)(C)CCC2(C)C [BEXAROTENE] | 61.6 | – | 46.3 | 32.7 | 8.8 | 73.3 | 192

From ChEMBL document CHEMBL2396643, “Discovery of a small molecular compound simultaneously targeting RXR and HADC: design, synthesis, molecular docking and bioassay” (Bioorg Med Chem Lett, 2013)
